According to ChEMBL document CHEMBL2034980, “N⁴-Phenyl-substituted 2-acetylpyridine thiosemicarbazones: cytotoxicity against human tumor cells, structure-activity relationship studies and investigation on the mechanism of action” (Bioorg Med Chem, 2012):
pIC50: −log10 of the molar value. Active and inactive are the calls of the source.

Tests used:
MCF7 [1] = assay: Induction of apoptosis in human MCF7 cells assessed as irregularities in cellular shape at 1 uM after 48 hrs by DAPI staining; type: functional, cell-based
U-87MG ATCC [2] = assay: Induction of apoptosis in human U87 cells assessed as irregularities in cellular shape at 1 uM after 48 hrs by DAPI staining; type: functional, cell-based
U-87MG ATCC [3] = assay: Induction of apoptosis in human U87 cells assessed as appearance of autophagolysosomes at 1 uM after 48 hrs by acridine orange/ethidium bromide staining-based microscopy; type: functional, cell-based
Outline: (§1)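 After 48 h at 1 μM, cells were incubated for 15 min in serum-free medium containing 1 μg mL⁻¹ acridine orange and 1 μg mL⁻¹ ethidium bromide. The medium was removed and cells imaged by inverted fluorescence microscopy (530–650 nm). Green/orange nuclear patterns and acidic cytoplasmic vacuoles were scored.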

U-87MG ATCC [4] = assay: Induction of apoptosis in human U87 cells assessed as chromatin condensation at 1 uM after 48 hrs by acridine orange/ethidium bromide staining-based microscopy; type: functional, cell-based; outline: as §1
[5] = Haemolytic activity in human RBC after 1 hr by photometry; type: ADME, cell-based; settings: Erythrocyte
Outline: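 Human EDTA blood was spun at 700xg for 10 min and the erythrocytes washed three times in cold PBS pH 7.4, then resuspended in it. Cells were incubated with varying compound concentrations for 1 h at 37 °C with shaking. After centrifugation, released haemoglobin was read at 540 nm to give the IC50. Mean ± SD, n = 4.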

T98G [6] = assay: Cytotoxicity against human T98G cells expressing mutant p53 after 48 hrs by MTT assay; type: functional, cell-based; settings: for pIC50: read-out: IC50
Outline: (§2)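 MTT assay. Cells were grown in DMEM with 10% FBS and penicillin/streptomycin at 37 °C under 5% CO2, seeded at 1–2×10^3 cells/well and treated 12 h later with 1×10^-12 to 1×10^-5 M ([…] from DMSO stock, final DMSO <0.5%) for 48 h. MTT was added at 0.5 mg mL⁻¹, formazan dissolved in DMSO and read at 570 nm. IC50 is the concentration giving 50% cytotoxicity. Quadruplicates, ≥3 independent experiments.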

MCF7 [7] = assay: Induction of apoptosis in human MCF7 cells assessed as DNA fragmentation at 1 uM after 48 hrs by DAPI staining; type: functional, cell-based
Outline: (§3)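 Cells were treated at 1 μM for 48 h, washed in PBS and fixed in 70% methanol for 30 min at room temperature. They were stained with 0.4 μg mL⁻¹ DAPI for 1 h in the dark, and nuclear condensation and fragmentation were scored by fluorescence microscopy (385–410 nm).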

U-87MG ATCC [8] = assay: Induction of apoptosis in human U87 cells assessed as DNA fragmentation at 1 uM after 48 hrs by DAPI staining; type: functional, cell-based; outline: as §3
MCF7 [9] = assay: Induction of apoptosis in human MCF7 cells assessed as chromatin condensation at 1 uM after 48 hrs by DAPI staining; type: functional, cell-based; outline: as §3
MCF7 [10] = assay: Induction of apoptosis in human MCF7 cells assessed as cell shrinkage at 1 uM after 48 hrs by DAPI staining; type: functional, cell-based
U-87MG ATCC [11] = assay: Induction of apoptosis in human U87 cells assessed as cell shrinkage at 1 uM after 48 hrs by DAPI staining; type: functional, cell-based
MCF7 [12] = assay: Induction of apoptosis in human MCF7 cells assessed as appearance of autophagolysosomes at 1 uM after 48 hrs by acridine orange/ethidium bromide staining-based microscopy; type: functional, cell-based; outline: as §1
MCF7 [13] = assay: Cytotoxicity against human MCF7 cells after 48 hrs by MTT assay; type: functional, cell-based; settings: for pIC50: MCF7, 48 h, read-out: IC50; outline: as §2
U-87MG ATCC [14] = assay: (§4) Cytotoxicity against human U87 cells expressing wild-type p53 after 48 hrs by MTT assay; type: functional, cell-based; outline: as §2
[15] = as §4; type: functional, cell-based, U-87MG ATCC; settings: U-87 MG, read-out: IC50; outline: as §2
MCF7 [16] = assay: Induction of apoptosis in human MCF7 cells assessed as membrane blebbing at 1 uM after 48 hrs by DAPI staining; type: functional, cell-based
T98G [17] = assay: Induction of apoptosis in human T98G cells assessed as appearance of autophagolysosomes at 1 uM after 48 hrs by acridine orange/ethidium bromide staining-based microscopy; type: functional, cell-based; outline: as §1
T98G [18] = assay: Induction of apoptosis in human T98G cells assessed as cell shrinkage at 1 uM after 48 hrs by DAPI staining; type: functional, cell-based
T98G [19] = assay: Induction of apoptosis in human T98G cells assessed as membrane blebbing at 1 uM after 48 hrs […]; type: functional, cell-based
MCF7 [20] = assay: Induction of apoptosis in human MCF7 cells assessed as chromatin condensation at 1 uM after 48 hrs by acridine orange/ethidium bromide staining-based microscopy; type: functional, cell-based; outline: as §1
U-87MG ATCC [21] = assay: Induction of apoptosis in human U87 cells assessed as membrane blebbing at 1 uM after 48 hrs by DAPI staining; type: functional, cell-based
T98G [22] = assay: Induction of apoptosis in human T98G cells assessed as irregularities in cellular shape at 1 uM after 48 hrs by DAPI staining; type: functional, cell-based
T98G [23] = assay: Induction of apoptosis in human T98G cells assessed as chromatin condensation at 1 uM after 48 hrs by acridine orange/ethidium bromide staining-based microscopy; type: functional, cell-based; outline: as §1
T98G [24] = assay: Induction of apoptosis in human T98G cells assessed as chromatin condensation at 1 uM after 48 hrs by DAPI staining; type: functional, cell-based; outline: as §3
U-87MG ATCC [25] = assay: Induction of apoptosis in human U87 cells assessed as chromatin condensation at 1 uM after 48 hrs by DAPI staining; type: functional, cell-based; outline: as §3
T98G [26] = assay: Induction of apoptosis in human T98G cells assessed as DNA fragmentation at 1 uM after 48 hrs by DAPI staining; type: functional, cell-based; outline: as §3

CC(=NNC(=S)Nc1cccc(Cl)c1)c1ccccn1 (mixture of isomers)
< 5.00: pIC50 [5]
9.00: pIC50 (T98G [6])
active: Activity (MCF7 [1]) | Activity (U-87MG ATCC [2]) | Activity (U-87MG ATCC [3]) | Activity (U-87MG ATCC [4]) | Activity (T98G [6]) Dose-dependent effect | Activity (MCF7 [7]) | Activity (U-87MG ATCC [8]) | Activity (MCF7 [9]) | Activity (MCF7 [10]) | Activity (U-87MG ATCC [11]) | Activity (MCF7 [12]) | Activity (MCF7 [13]) Dose-dependent effect | Activity (U-87MG ATCC [14]) Dose-dependent effect | Activity (MCF7 [16]) | Activity (T98G [17]) | Activity (T98G [18]) | Activity (T98G [19]) | Activity (MCF7 [20]) | Activity (U-87MG ATCC [21]) | Activity (T98G [22]) | Activity (T98G [23]) | Activity (T98G [24]) | Activity (U-87MG ATCC [25]) | Activity (T98G [26])
7.51: pIC50 [15]
7.62: pIC50 (MCF7 [13])

CC(=NNC(=S)Nc1ccc([N+](=O)[O-])cc1)c1ccccn1 (mixture of isomers)
6.80: pIC50 [15]
active: Activity (MCF7 [1]) | Activity (U-87MG ATCC [2]) | Activity (U-87MG ATCC [3]) | Activity (U-87MG ATCC [4]) | Activity (T98G [6]) Dose-dependent effect | Activity (MCF7 [7]) | Activity (U-87MG ATCC [8]) | Activity (MCF7 [9]) | Activity (MCF7 [10]) | Activity (U-87MG ATCC [11]) | Activity (MCF7 [12]) | Activity (MCF7 [13]) Dose-dependent effect | Activity (U-87MG ATCC [14]) Dose-dependent effect | Activity (MCF7 [16]) | Activity (T98G [17]) | Activity (T98G [18]) | Activity (T98G [19]) | Activity (MCF7 [20]) | Activity (U-87MG ATCC [21]) | Activity (T98G [22]) | Activity (T98G [23]) | Activity (T98G [24]) | Activity (U-87MG ATCC [25]) | Activity (T98G [26])
7.28: pIC50 (MCF7 [13])
6.85: pIC50 (T98G [6])
< 5.00: pIC50 [5]

CC(=NNC(=S)Nc1ccc(F)cc1)c1ccccn1 (mixture of isomers)
8.00: pIC50 [15]
8.92: pIC50 (MCF7 [13])
7.77: pIC50 (T98G [6])
< 5.00: pIC50 [5]
active: Activity (MCF7 [1]) | Activity (U-87MG ATCC [2]) | Activity (U-87MG ATCC [3]) | Activity (U-87MG ATCC [4]) | Activity (T98G [6]) Dose-dependent effect | Activity (MCF7 [7]) | Activity (U-87MG ATCC [8]) | Activity (MCF7 [9]) | Activity (MCF7 [10]) | Activity (U-87MG ATCC [11]) | Activity (MCF7 [12]) | Activity (MCF7 [13]) Dose-dependent effect | Activity (U-87MG ATCC [14]) Dose-dependent effect | Activity (MCF7 [16]) | Activity (T98G [17]) | Activity (T98G [18]) | Activity (T98G [19]) | Activity (MCF7 [20]) | Activity (U-87MG ATCC [21]) | Activity (T98G [22]) | Activity (T98G [23]) | Activity (T98G [24]) | Activity (U-87MG ATCC [25]) | Activity (T98G [26])

CC(=NNC(=S)Nc1ccc(I)cc1)c1ccccn1 (mixture of isomers)
active: Activity (MCF7 [1]) | Activity (U-87MG ATCC [2]) | Activity (U-87MG ATCC [3]) | Activity (U-87MG ATCC [4]) | Activity (T98G [6]) Dose-dependent effect | Activity (MCF7 [7]) | Activity (U-87MG ATCC [8]) | Activity (MCF7 [9]) | Activity (MCF7 [10]) | Activity (U-87MG ATCC [11]) | Activity (MCF7 [12]) | Activity (MCF7 [13]) Dose-dependent effect | Activity (U-87MG ATCC [14]) Dose-dependent effect | Activity (MCF7 [16]) | Activity (T98G [17]) | Activity (T98G [18]) | Activity (T98G [19]) | Activity (MCF7 [20]) | Activity (U-87MG ATCC [21]) | Activity (T98G [22]) | Activity (T98G [23]) | Activity (T98G [24]) | Activity (U-87MG ATCC [25]) | Activity (T98G [26])
< 5.00: pIC50 [5]
8.18: pIC50 (MCF7 [13])
7.23: pIC50 [15]
7.19: pIC50 (T98G [6])
